Screening data (PubChem)
AHR act: human AHR activation. 2.5% of 320,000 active. activation, % at 5 µM. AHR-responsive luciferase reporter cells, luminescence; in the data active = activation above about 47%;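 also: 0% = vehicle wells and 100% = reference agonist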
Target sequence (P35869 whole entry, looked up): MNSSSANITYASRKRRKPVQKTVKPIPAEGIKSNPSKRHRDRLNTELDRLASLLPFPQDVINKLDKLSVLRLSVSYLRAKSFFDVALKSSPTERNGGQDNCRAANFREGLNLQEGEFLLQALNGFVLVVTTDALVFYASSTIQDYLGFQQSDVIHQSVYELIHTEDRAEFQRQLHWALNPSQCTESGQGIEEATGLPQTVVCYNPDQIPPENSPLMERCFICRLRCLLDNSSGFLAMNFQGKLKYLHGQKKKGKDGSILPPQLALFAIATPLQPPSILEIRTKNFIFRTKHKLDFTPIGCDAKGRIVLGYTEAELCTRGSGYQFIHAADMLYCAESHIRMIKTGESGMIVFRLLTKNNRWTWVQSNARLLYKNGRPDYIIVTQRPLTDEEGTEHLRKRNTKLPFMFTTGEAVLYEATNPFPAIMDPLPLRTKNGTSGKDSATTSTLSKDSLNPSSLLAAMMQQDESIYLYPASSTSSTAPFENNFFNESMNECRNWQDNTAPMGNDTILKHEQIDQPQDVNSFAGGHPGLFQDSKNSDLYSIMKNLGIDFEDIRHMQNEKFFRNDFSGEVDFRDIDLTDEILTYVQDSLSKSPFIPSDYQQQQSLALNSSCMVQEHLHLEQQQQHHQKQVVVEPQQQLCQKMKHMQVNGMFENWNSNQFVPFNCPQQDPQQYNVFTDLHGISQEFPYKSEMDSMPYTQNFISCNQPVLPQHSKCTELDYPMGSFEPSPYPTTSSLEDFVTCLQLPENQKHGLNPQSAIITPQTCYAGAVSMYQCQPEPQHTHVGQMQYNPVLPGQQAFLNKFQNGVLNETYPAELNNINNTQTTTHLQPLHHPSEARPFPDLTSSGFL
Efflux pump mplx: inhibitors of Candida antifungal efflux pumps expressed in yeast | S. cerevisiae Candida pump triplex, Nile Red efflux | inhibition, % at 10 µM | 0.44% of 330,000 active;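 active = plate passing quality check with inhibition over a set limit, or well fluorescence over plate mean plus 4 SD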;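 also: Nile Red retained in pooled yeast measured as flow cytometry median fluorescence; 0% = buffer negative control and 100% = Enniatin B positive control; higher means more Nile Red kept so more efflux inhibition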
SMARCA2 act: increases SMARCA2 function in MMTV reporter cells; MG213 cells, MMTV-luciferase reporter, dexamethasone, overnight; activation, % at 9.1 µM; 1% of 370,000 active; AID 652017; in the data active = activation above about 7.8%;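 also: 0% = vehicle wells and 100% = reference activator wells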
TAG inh: reduces triacylglycerol accumulation in H9c2 cells; Nile Red lipid (TAG) fluorescence; cells loaded with 200 µM oleic acid; inhibition, % at 12.5 µM; 0.66% of 230,000 active;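 active = pattern-corrected inhibition of lipid staining of at least 50% with the nuclear-stain viability signal not falling by more than 50%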;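 also: 0% = DMSO wells and 100% = triacsin C control wells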
TbMetRS inhib: Trypanosoma brucei MetRS inhibition | 0.4% of 360,000 active | inhibition, % at 11.9 µM | purified T. brucei MetRS, ATP depletion, Kinase-Glo luminescence;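 active = inhibition above a per-plate cutoff of the control wells' mean inhibition plus 3 SD, cut at about 5.5% in these data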;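 also: 0% = DMSO wells median and 100% = median of wells with control inhibitor compound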
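Measured by: Kinase-Glo luciferase luminescence reporting remaining unconsumed ATP. Material: purified T. brucei MetRS enzyme. Doses: 11.9 µM compound single dose, 0.9% DMSO. Medium: HEPES buffer containing pyrophosphatase, BSA, spermine, DTT. Times: 15 min preincubation, 2 h reaction, all 25 °C. Reagent: methionine, ATP and bulk E. coli tRNA.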
Active calls of the source: *. An excerpt weighted towards active compounds, which were near 4.1% of everything screened.

For O=C(O)c1ccc2c(c1)C(=O)N(CCC1=CCCCC1)C2=O the results were AHR act 2, Efflux pump mplx 0, SMARCA2 act 1, TAG inh -3 and TbMetRS inhib 0.
Screening C(=C\c1nccc2c1[nH]c1ccccc12)/c1ccccc1 returned AHR act 62*, Efflux pump mplx 0, SMARCA2 act 6 and TbMetRS inhib 0.
For Cc1nc(N)sc1-c1csc(Nc2cccc(O)c2)n1 the results were AHR act 71*, Efflux pump mplx 0, SMARCA2 act 2, TAG inh 6 and TbMetRS inhib 1.
`CN(C)c1cccc(/C=C2\CC3(OC(=O)c4ccc(Cl)cc4)CCCN2C3)c1` (centres undefined) gave SMARCA2 act 2.
`COc1ccc(-c2cc(C(=O)N/N=C/c3ccc4c(c3)OCO4)c3ccccc3n2)c(OC)c1` gave AHR act 49*, Efflux pump mplx 0, SMARCA2 act -7, TAG inh -5 and TbMetRS inhib 0.
CC(C)NC(=O)NC1CCN(CC(=O)Nc2ccc3c(c2)OCCO3)CC1 was read as SMARCA2 act -6.
`O=C(/C=C/c1cccs1)Nc1cccnc1` gave AHR act 56*, Efflux pump mplx 0, SMARCA2 act 2 and TbMetRS inhib -1.
`CCOC(=O)CC[C@@]1(C(=O)OCC)C[C@@H](CC(=O)NCc2ccc(C)o2)C(=O)N2CCCC=C21` gave SMARCA2 act -3.
For Nc1cccnc1Sc1cc(Cl)c(Cl)cc1Cl the results were AHR act 59*, Efflux pump mplx 0, SMARCA2 act 5, TAG inh -31 and TbMetRS inhib 0.
`CC(=O)Nc1ccc(-c2sc(Nc3cccc4ccccc34)n[n+]2-c2ccccc2)cc1` gave AHR act 81*, Efflux pump mplx 0, SMARCA2 act 0, TAG inh 2 and TbMetRS inhib 0.
For COc1ccc2c(C)cc(N3CCOCC3)nc2c1 the results were AHR act 5, Efflux pump mplx 0, SMARCA2 act 1, TAG inh 16 and TbMetRS inhib 0.
CCCc1nc2c(C)cc(C)cc2c(N)c1CC was read as AHR act 47*, Efflux pump mplx 0, SMARCA2 act 2 and TbMetRS inhib 0.
Screening COC(=O)[C@H](C(C)C)N1CCc2nnn(CC3CCCCC3)c2-c2cc(F)ccc2S1(=O)=O returned SMARCA2 act 2.
For O=C(Nc1cccc2nsnc12)c1ccc(-c2ccc(Br)cc2)o1 the results were AHR act 49*, Efflux pump mplx 0, SMARCA2 act 1 and TbMetRS inhib -1.
For CCc1ccc(CCNC(=O)OC2CCC23CCC(c2ccccc2)CC3)cc1 (centres undefined) the results were SMARCA2 act -1.
For COc1ccc(Cn2ccc3ccc(-c4ccc5ccn(C(=O)c6ccccc6C)c5c4)cc32)cc1 the results were SMARCA2 act 0.
Cc1ccc(-c2cc(C(=O)Nc3nccs3)c3ccccc3n2)o1 was read as AHR act 55*, Efflux pump mplx 1, SMARCA2 act 6 and TbMetRS inhib 0.
`CC(C)SCC(=O)Nc1ncc2c(n1)-c1ccccc1CC2` gave AHR act 5, Efflux pump mplx 0, SMARCA2 act -2 and TbMetRS inhib 0.
O=C(NCc1cccs1)C1CCN(S(=O)(=O)c2cccc3ccccc23)CC1 was read as SMARCA2 act -2.
Screening CCOC(=O)c1ccccc1NS(=O)(=O)c1ccccc1 returned AHR act -3, Efflux pump mplx 0, SMARCA2 act -1 and TbMetRS inhib -1.
Screening Cc1ccc(-c2nc(-c3ccncc3)no2)cc1 returned Efflux pump mplx 0, SMARCA2 act 4 and TbMetRS inhib 0.
CCCCCCCCNS(=O)(=O)CC1NCc2ccccc21 (centres undefined) was read as SMARCA2 act -2.
`Cn1c(/C(C#N)=C(\O)c2cccc(F)c2)nc2ccccc21` gave AHR act 63*, Efflux pump mplx 0, SMARCA2 act -1, TAG inh 14 and TbMetRS inhib -2.
For O=C(Cn1cc([N+](=O)[O-])cn1)Nc1ccccn1 the results were AHR act 3, Efflux pump mplx 0, SMARCA2 act 0 and TbMetRS inhib -1.
Screening COc1ccc(OC)c(/C=C/c2nc3ccccc3[nH]c2=O)c1 returned AHR act 60*, Efflux pump mplx 0, SMARCA2 act -1 and TbMetRS inhib 0.
O=C(Nc1ccccc1)c1csc(-c2ccccc2)n1 was read as AHR act 68*, Efflux pump mplx 0, SMARCA2 act 5 and TbMetRS inhib 0.
Screening COC(=O)[C@]12C[C@H](CC(=O)N3CCSCC3)C(=O)N(CCc3ccc(OC)c(OC)c3)C1=C[C@H](C(C)(C)C)O[C@@H]2C returned SMARCA2 act -2.
`CCCC(=O)Oc1ccc(C2NC(=O)c3ccccc3O2)cc1` (centres undefined) gave AHR act 56*, Efflux pump mplx 0, SMARCA2 act 0 and TbMetRS inhib -1.
For C=CCn1c(N)c(C(=O)Nc2ccc(C)c(C)c2)c2nc3ccccc3nc21 the results were AHR act 3, Efflux pump mplx 0, SMARCA2 act 1, TAG inh 54* and TbMetRS inhib 0.
Screening CCCCNC(=O)C[C@H]1C[C@@]2(C(=O)OC)C(=C[C@H](C(C)(C)C)O[C@@H]2C)N(Cc2ccco2)C1=O returned SMARCA2 act -3.
Screening COc1ccccc1NC(=O)Cn1cc(C(=O)C(=O)N2CCOCC2)c2ccccc21 returned AHR act 4, Efflux pump mplx 0, SMARCA2 act -1, TAG inh -8 and TbMetRS inhib 0.
`Cc1ccc(CN2CCCCC(NC(=O)c3ccc(C)cc3)C2=O)cc1` (centres undefined) gave SMARCA2 act 0.
For Cc1cc(NC(=O)c2nn(C)c(C)c2Br)no1 the results were AHR act 63*, Efflux pump mplx -1, SMARCA2 act 4 and TbMetRS inhib 0.
For CC(C)n1cnc2c(Nc3cccc(F)c3)nc(NCCO)nc21 the results were AHR act 66*, Efflux pump mplx 0, SMARCA2 act 4, TAG inh 13 and TbMetRS inhib 0.
`N/C(=N\OC(=O)c1cccc2ccccc12)c1ccncc1` gave AHR act 67*, Efflux pump mplx 0, SMARCA2 act 3, TAG inh 11 and TbMetRS inhib 0.
For Cc1cc(-n2c(SCC(=O)NCc3cccs3)nc3n[nH]c(C)c3c2=N)ccc1Cl the results were AHR act 70*, Efflux pump mplx 0, SMARCA2 act -4 and TbMetRS inhib -1.
`COc1cccc(/C=N/Nc2cc(N3CCOCC3)ncn2)c1O` gave AHR act 48*, Efflux pump mplx 0, SMARCA2 act 1, TAG inh 71* and TbMetRS inhib -1.
`CCN(CC)C(=O)Oc1ccc(Cl)c2cccnc12` gave AHR act 10, Efflux pump mplx 0, SMARCA2 act 2, TAG inh -11 and TbMetRS inhib -1.
